The full list was thinned out, with hits kept by preference.
UPR CHOP act = apoptotic UPR (CHOP) activation; CHO-CHOP luciferase reporter, luminescence; percent of tunicamycin response over DMSO baseline; 330,000 tested, 0.34% active; activation, % at 10 µM; AID 449763;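 active = at 10 µM dose, activation of 40% or more, normalized to positive control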;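 note: 100% = tunicamycin at 10 µg/mL and 0% = DMSO alone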
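System: CHO CHOP reporter cells. Amount: 500 cells per well. Buffer or medium: F12 medium, 10% FBS. Compound dosing: one dose, 10 µM in 0.5% DMSO. Incubation: 6 h compound exposure at 37 °C after overnight seeding. Technique: Steady-Glo luciferase luminescence. Benchmarks: tunicamycin and DMSO controls.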
hiPSC survival = increases survival of single human iPS cells | hiPSC single-cell survival, ATPlite luminescence; 100% = ROCK inhibitor wells, 0% = DMSO | survival enhancement, % at 20 µM | 360,000 tested, 0.044% active; in the data active = survival enhancement above about 18%;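 note: cells exposed to compounds for 16 hours before the ATP read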
UPR XBP1 act = adaptive UPR (XBP1) activation; CHO-XBP1 luciferase reporter, IRE1-XBP1 UPR activation, luminescence; percent of tunicamycin response, DMSO as zero; activation, % at 20 µM; 330,000 tested, 0.33% active;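 active = versus positive control, 20 µM dose yields 30% or more activation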;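 note: 100% = tunicamycin at 10 µg/mL and 0% = DMSO only wells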
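Material: CHO-XBP1 cells stably carrying IRE1-XBP1-driven luciferase reporter / Amount: 1000 cells per well / Compound: 20 µM, 1% DMSO / Times: 6 h treatment, 37 °C / Detection: luciferase luminescence / Measure: % activation of reporter signal versus tunicamycin and DMSO controls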
CHOP inh = blocks CHOP induction under ER stress | CHO-K1 CHOP-promoter luciferase, tunicamycin-induced, 15-18 h | inhibition, % at 10 µM | 220,000 tested, 3.8% active;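 active = compounds that reduced the stress-induced luciferase reporter signal by more than about 70% of percent inhibition, limit read from the data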;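 note: 0% = tunicamycin plus vehicle and 100% = wells without tunicamycin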
H9c2 protect = myocardial damage modulation in H9c2 cells. AID 588492. protection from H2O2 cell death, % at 20 µM. 360,000 tested, 0.63% active. H9c2 cardiomyocytes, H2O2 injury protection, ATPLite, 2 h;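 active = compounds giving at least 50% protection of heart cells from peroxide-induced death in the single-dose screen, raw or plate-pattern-corrected value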;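 note: 0% = DMSO wells with peroxide and 100% = DMSO wells without peroxide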
Starred values were filed as active, the others as inactive; nt = no result shown.

SMILES	UPR CHOP act	hiPSC survival	UPR XBP1 act	CHOP inh	H9c2 protect
CCCNC(=O)c1cc(C2CCCCN2C(=O)c2ccc(OC)cc2)on1 (stereo not given)	nt	-1.0	nt	nt	8.4
CCC/C=C/c1ccc(CN2C(C)C(=O)N(Cc3cn(CCC4OCCCO4)nn3)CCS2(=O)=O)cc1 (stereo not given)	nt	7.7	nt	nt	-3.0
CCn1c(NC(=O)/C=C/c2ccc(F)cc2)nc2ccccc21	0.5	-0.3	2.5	nt	74.5*
COCCNC(=O)C1(C)CCN(C(=O)c2cc(C)nn2C(C)(C)C)C1 (stereo not given)	nt	-1.1	nt	nt	-0.2
Cc1nn(C)c(C)c1NC(=O)c1cc2nc(-c3ccco3)cc(C(F)(F)F)n2n1	-0.9	0.2	3.0	-3.8	-0.5
O=C(COC(=O)Cc1n[nH]c(=O)c2ccccc12)NNC(=O)c1ccc(Br)cc1	-0.3	0.7	1.1	nt	52.6*
COc1ccc(Cc2nc3ccc(C(=O)N(C)Cc4nccn4C)cc3o2)cc1	nt	0.2	nt	nt	3.8
CCCCNC(=O)C1(C)CCN1C(=O)c1ccc(OC)c(C(F)(F)F)c1 (stereo not given)	nt	-1.8	nt	nt	-1.8
COc1cc(C(=O)Nc2ccc(NC(=O)C3CCCCC3)nc2)cc(OC)c1OC	1.5	0.3	-0.2	nt	3.7
CCCCCc1nc2c(C#N)c(-c3ccc(Cl)cc3)ccn2n1	2.7	-2.6	4.2	91.6*	-8.9
Nc1ccc2oc(-c3cccc4ccccc34)nc2c1	-6.1	0.0	-7.5	81.3*	1.9
Cc1nc2ccccc2c(=O)n1/N=C/c1cn[nH]c1-c1ccccc1	-0.6	0.0	1.5	9.1	12.8
COc1ccc(OCCCC(=O)Nc2nc(-c3ccccn3)cs2)cc1	6.8	0.2	1.5	-102.6	37.6
COCc1cccc(-c2csc(C(C)(O)c3cccc(OC)c3)n2)c1 (stereo not given)	nt	-0.5	nt	nt	-21.3
O=c1[nH]c(=O)n(Cc2ccccc2)c2nc(-c3ccco3)cc(C(F)(F)F)c12	-3.1	-2.1	10.5	70.9*	-4.4
CCOC(=O)C1=C(CSCC(=O)OC)NC(=O)NC1c1cc(C)ccc1C (stereo not given)	-2.3	9.3	-2.3	16.1	3.1
COc1ccc2[nH]c3c(c2c1)CCNC3c1ccc([N+](=O)[O-])o1 (stereo not given)	0.9	-0.4	-5.5	nt	60.5*
CC(C)NC(=O)C1Cc2c(-c3ccc(Cl)cc3)ccnc2O1 (stereo not given)	nt	2.5	nt	nt	-4.5
CCc1nc(SCC(=O)Nc2nnc(CC)s2)c2c(C)c(C)sc2n1	-0.8	-1.2	1.2	95.6*	-7.2
CCCCn1nnnc1C1(C)CCC(=O)N1CCc1ccc(OC)c(OC)c1 (stereo not given)	nt	-0.5	nt	nt	nt
Cc1nc2ccc(C(=O)N(C)Cc3ccco3)cn2c1N(C)C(=O)CCc1ccccc1	nt	1.4	nt	nt	1.9
COc1cccc(/C=N/NC(=O)CNC(=O)c2cccs2)c1O	3.1	-0.4	1.6	37.4	63.1*
COc1ccc(N=Cc2cc(Cc3ccccc3Cl)cc([N+](=O)[O-])c2O)cc1OC	-1.9	0.4	-1.0	16.7	76.3*
Cc1ccc(CCNC(=O)CSCc2ccc(F)cc2)cc1	0.1	0.6	-5.3	nt	2.7
O=C(NC1CCCCC1)C(c1cccnc1)N(C(=O)CCl)c1cccc(Cl)c1 (stereo not given)	9.4	-1.8	-6.0	109.3*	-8.4
SMILES	UPR CHOP act	hiPSC survival	UPR XBP1 act	CHOP inh	H9c2 protect
O=C(COC(=O)c1c(Cl)ccc(Cl)c1Cl)NC(=O)NCc1ccccc1	0.3	1.8	-1.0	83.9*	-6.4
O=C(C[C@H]1C/C=C\CC[C@H](Cc2ccc(F)cc2)C(=O)O[C@@H](c2ccccc2)CNC1=O)N[C@@H](CO)Cc1ccccc1	0.2	-1.5	2.5	nt	41.8
Cc1ccc(C(C)C)c(OCc2nc(-c3nonc3N)no2)c1	4.5	-2.7	3.1	94.7*	-5.9
O=C(/C=C/c1ccccc1Cl)Nc1ccc2c(c1)C(=O)NC2=O	1.0	-2.4	-0.9	94.4*	-6.3
CCCCCn1c(CCC(=O)Oc2ccccc2OC)nc2c1c(=O)[nH]c(=O)n2CCCC	1.7	-3.0	-3.4	71.3*	0.3
O=C(/C=C/c1ccccc1Cl)OCC(=O)c1ccc[nH]1	2.6	-0.4	3.8	nt	-10.7
CCCOc1ccc(CNC(=S)NCc2ccc(OC(C)C)cc2)cc1	-2.2	-2.0	-3.8	82.1*	-11.1
CCCc1nc2ccccc2c(C(=O)OCC(=O)Nc2cccc(S(=O)(=O)N3CCOCC3)c2)c1CC	1.8	-1.5	3.4	76.8*	29.5
CNc1nnc(-c2cc3cc(Cl)ccc3oc2=O)s1	7.1	0.1	3.3	77.8*	-4.8
COc1ccc2c(c1)C(=O)C1(CC2)OC1c1cccnc1 (stereo not given)	nt	-0.1	nt	nt	0.3
C(=N\Nc1nc2ccccc2[nH]1)/c1cccc2cccnc12	2.1	-0.7	-0.1	87.8*	-15.0
C[C@H](O)[C@@H]1C(=O)N2CCc3ccc(-c4ccccc4)cc3[C@@H]2C[C@@H]1N(C)C(=S)Nc1ccc(F)cc1	nt	-1.7	nt	nt	-7.4
CCOC1=C2[C@H](c3ccc(Cl)cc3)N(S(=O)(=O)c3ccc(C)cc3)C[C@H]2n2c(=O)n(-c3ccccc3)c(=O)n2C1	nt	-0.9	nt	nt	7.1
CCCCN(C(=O)COC(=O)c1sccc1C)c1c(N)n(CCC)c(=O)[nH]c1=O	nt	-1.1	nt	nt	-1.8
Cc1cccc2sc(NC(=O)CN(C)S(=O)(=O)c3ccc(Br)s3)nc12	-0.5	-1.5	-5.2	84.9*	-28.6
O=C(NCc1cc(Cl)cc(Cl)c1)c1csc([C@@H]2O[C@H](CO)[C@H](O)[C@H](O)[C@H]2O)n1	nt	-0.1	nt	nt	3.3
CCOC(=O)C1=C(CSc2nc3ccccc3s2)NC(=O)NC1c1ccc(OC)cc1 (stereo not given)	-3.7	-1.4	-3.8	83.9*	-17.3
CCOc1cc(N2CCOCC2)c(OCC)cc1NC(=O)Cn1[nH]c(=O)c2ccccc2c1=O	-0.3	-0.4	3.2	-18.3	79.4*
O=C(Cc1cn(Cc2cccc(Cl)c2)c2ccccc12)N1CCCCCC1	-1.6	-0.8	-4.2	76.2*	-7.4
Nc1nnnn1/N=C/c1cc(Br)ccc1O	-0.7	-0.4	3.8	nt	1.9
Cc1cccc(OCC(=O)Nc2ccc3c(C)cc(=O)oc3c2)c1	-0.3	-1.3	0.1	92.3*	-8.7
N/C(=N\OC(=O)c1ccc(Cl)cc1Cl)c1ccccn1	-11.0	-6.3	-6.4	79.2*	-25.2
COc1ccc(/C=C/c2nc(-c3ccccc3O)n[nH]2)cc1	5.7	-0.8	2.6	78.9*	-11.8
COCCCNc1ccn2nc(-c3ccc(Cl)cc3)cc2n1	nt	-1.9	nt	nt	-13.1
Cc1ccc(S(=O)(=O)N(C)C[C@@H]2Oc3ccc(NC(=O)Cn4cnnn4)cc3C(=O)N([C@@H](C)CO)C[C@H]2C)cc1	-0.5	5.8	-0.6	nt	4.6
CCc1ccc(S(=O)(=O)NCc2ccc(C(=O)NCCN(Cc3ccccc3)C(C)C)cc2)cc1	nt	0.2	nt	nt	-28.1

Compound activity deposited in PubChem BioAssay by several laboratories.
